# Bioassay records (PubChem BioAssay)
# E coli Lon inh – E. coli protease La inhibition. P0A9M0. purified E. coli Lon protease, fluorescence polarization. inhibition, % at 7.94 µM. 0.42% of 360,000 active. AID 602123; in the data active means inhibition above about 13%, passing the limit was not always enough
# PRMT1 FP inh – blocks human protein arginine methyltransferase 1 | Q99873 | recombinant PRMT1, activity-based probe fluorescence polarization | inhibition, % at 2.79 µM | 1.3% of 370,000 active | AID 652257;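 active means inhibition above about 21% made by adding two undisclosed values, limit read from the data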
# TDP2 absorb – TDP2 (human) inhibition, absorbance primary screen; 0.34% of 370,000 active; inhibition, % at 12.8 µM; O95551; recombinant TDP2, T5PNP hydrolysis, p-nitrophenol absorbance 415 nm; AID 720702;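 active means inhibition above the mean of all tested compounds plus 3 SD, set per campaign, cut at about 25% in these data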
#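 Assay system: recombinant human TDP2 / Reagent: T5PNP substrate at 5 mM, a TopII-DNA adduct mimic / Measured by: epi absorbance from released p-nitrophenol / Evaluation: % inhibition relative to enzyme-containing and enzyme-free wells / Control set: enzyme-free and DMSO wells / Replicates: each compound tested once, singlicate / Schedule: enzyme reaction with compound for 2 h at 37 °C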
# GSTO1 counter – GSTO1 inhibition, counter-screen for RBBP9 inhibitors; recombinant GSTO1, activity-based probe fluorescence polarization; P78417; inhibition, % at 5.96 µM; 1.1% of 300,000 active; AID 1974;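 active means inhibition above the campaign mean inhibition plus 3 SD, cut at about 35% in these data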
# PAD4 inh – inhibitors of human PAD4; 0.41% of 330,000 active; inhibition, % at 6.36 µM; recombinant PAD4, RCA probe fluorescence polarization; Q9UM07;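 active means percent inhibition above a cutoff equal to the mean of all tested compounds plus 3 SD, cut at about 15% in these data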
# Target sequence (Q9UM07 whole entry, looked up): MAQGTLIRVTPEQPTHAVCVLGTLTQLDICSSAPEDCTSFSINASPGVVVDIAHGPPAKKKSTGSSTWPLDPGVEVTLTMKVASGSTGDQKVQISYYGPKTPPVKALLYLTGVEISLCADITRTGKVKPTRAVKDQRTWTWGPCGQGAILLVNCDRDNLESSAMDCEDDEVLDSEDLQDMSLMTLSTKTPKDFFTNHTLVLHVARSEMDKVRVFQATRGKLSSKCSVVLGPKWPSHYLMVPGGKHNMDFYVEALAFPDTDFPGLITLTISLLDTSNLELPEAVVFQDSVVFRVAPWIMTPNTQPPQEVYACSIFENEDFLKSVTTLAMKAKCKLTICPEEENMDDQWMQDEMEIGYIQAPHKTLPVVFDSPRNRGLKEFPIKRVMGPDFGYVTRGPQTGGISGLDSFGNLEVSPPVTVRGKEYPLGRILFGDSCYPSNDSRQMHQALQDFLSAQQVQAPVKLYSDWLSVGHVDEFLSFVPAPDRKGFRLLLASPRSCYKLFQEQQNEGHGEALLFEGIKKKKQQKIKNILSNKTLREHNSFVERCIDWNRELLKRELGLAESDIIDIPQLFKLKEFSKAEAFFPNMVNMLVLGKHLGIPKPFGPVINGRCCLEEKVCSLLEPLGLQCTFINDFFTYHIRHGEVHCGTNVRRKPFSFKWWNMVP
# PAD4 confirm – confirmation of human PAD4 inhibitors | inhibition, % at 6.36 µM | recombinant PAD4, RCA probe fluorescence polarization | AID 488796 | 28% of 1,200 active | shares compounds with PAD4 inh;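 active means mean inhibition across replicates above the hit cutoff set by the earlier primary screen, cut at about 15% in these data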;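 further: inhibitors block active-site labeling by the probe so polarization falls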
# Hits are given with their value; . = inactive; / = no result shown; + = active, no number. Hits are enriched below; roughly 2.5% of the tested compounds scored in any of these assays.
SMILES,E coli Lon inh,PRMT1 FP inh,TDP2 absorb,GSTO1 counter,PAD4 inh,PAD4 confirm
Cc1ccc(S(=O)(=O)N(C(=O)c2ccco2)c2cc3sc(=O)oc3c3ccccc23)cc1,.,84,.,66,21,.
CS(=O)(=O)c1ccc(N)c(SSc2cc(S(C)(=O)=O)ccc2N)c1,.,87,.,.,45,52
COc1cc(N2C(=O)CSC23C(=O)Nc2ccccc23)cc(OC)c1OC (stereo unspecified),.,.,.,.,15,16
CC1CCCN(C2=C(NS(=O)(=O)c3ccc(Br)cc3)C(=O)c3ccccc3C2=O)C1 (stereo unspecified),.,.,.,.,.,/
O=C1CSC(=S)N1/N=C/c1cc(Br)ccc1O,/,/,/,.,.,/
c1ccc(-c2nnc(-c3ccccc3)o2)cc1,.,.,.,.,.,/
O=C(O)c1ccc2c3c(ncnc13)-c1ccccc1C2=O,/,/,/,.,85,68
CCC(=O)N1CCN(c2ccc(-n3c(=O)ccc4cnc5ccc(-c6cnc7ccccc7c6)cc5c43)cc2C(F)(F)F)CC1,/,.,.,/,/,/
CCOC(=O)c1c(C)sc2c1N(C(=O)CCl)c1cc(Cl)ccc1S2,.,.,.,.,19,43
O=C(O)CC(SCC(=O)Nc1ccc(Cl)c(S(=O)(=O)N2CCOCC2)c1)C(=O)O (stereo unspecified),.,43,.,.,21,.
CCOC(=O)C1=Nc2ccccc2C1=[N+]=[N-],.,.,.,.,.,/
O=C1/C(=C/c2ccc(Cl)cc2)SC(=S)N1CCC(=O)N1CCCCC1CCO (stereo unspecified),.,.,.,.,.,/
Cc1cc2nc3ccc(=[N+](C)C)cc-3sc2cc1N,.,/,/,/,/,/
CCO/C(=C/c1sc2ccc(OC)cc2[n+]1CCCS(=O)(=O)[O-])CC,.,77,.,.,19,.
COc1ccc(-c2cc(C(=O)NN=C/C(C)=C/c3ccccc3)[nH]n2)cc1,/,.,.,/,/,/
O=C1Nc2ccccc2C1Cc1ccccn1 (stereo unspecified),.,.,.,.,.,/
COc1ccc(C(=O)Nc2nc3ccccc3s2)c(OC)c1,.,.,.,.,22,55
Cc1c(Cl)cccc1NC(=O)Cn1cccc1,.,.,.,.,.,/
O=C1[C@H]2[C@@H](c3ccc(F)cc3)N3C(=O)N(c4ccccc4)C(=O)[C@@]3(Cc3ccc(Cl)cc3)[C@H]2C(=O)N1C1CCCCC1,.,.,.,.,22,.
O=C1CCC2(CCC(c3ccccc3)CC2)N1CCCO (stereo unspecified),/,.,.,/,/,/
O=S1(=O)c2ccc(Br)cc2OC[C@@H](Cc2ccccc2)N1Cc1cn(Cc2ccc(Cl)cc2)nn1,/,.,.,/,/,/
CCC(=O)Nc1ccccc1Sc1ncnc2scc(-c3ccccc3)c12,.,.,.,.,21,.
CCN1/C(=C/C=C/c2oc3ccc(-c4ccccc4)cc3[n+]2CC)Oc2ccc(-c3ccccc3)cc21,/,.,.,.,63,45
O=C(/C=C/c1ccc(O)cc1)c1ccccc1,.,.,.,.,.,/
O=c1oc2ccccc2n1CSC1=NCCS1,.,.,.,.,17,.
SMILES,E coli Lon inh,PRMT1 FP inh,TDP2 absorb,GSTO1 counter,PAD4 inh,PAD4 confirm
Cc1cc(N(C)NC(=S)Nc2ccccc2)nc(C)n1,.,.,.,.,52,.
CC(=C/c1ccco1)/C=N/N1CCN(c2ccccc2)CC1,.,.,.,.,20,.
Cc1csc(NC(=O)c2ccc(COc3ccccc3F)o2)n1,/,.,.,/,/,/
COCC(=O)N(CCc1ccc(OC)c(OC)c1)Cc1nc2ccccc2c(=O)[nH]1,.,.,.,.,22,.
c1cc2c(cc1C1=NNC(=NC3CC3)SC1)OCCO2,.,46,.,.,41,.
COc1ccc(/C=N/Nc2ncnc3c2[nH]c2ccccc23)c(OC)c1OC,.,.,.,.,.,/
O=C1N/C(=C/c2ccc(N3CCOCC3)o2)C(=O)N1c1ccccc1,.,46,.,.,119,.
c1ccc2oc(C3=NNC(=NC4CC4)SC3)cc2c1,.,36,.,.,21,.
Cc1ccc(C)c(-n2nnnc2Sc2nnnn2-c2ccccc2)c1,.,.,.,.,18,25
COc1ccc(C(=O)NNC(=S)NC(=O)c2cc(-c3ccccc3)nc3ccccc23)cc1,.,.,.,.,15,.
COc1cc(OC)c(C#N)c(S(=O)(=O)Cc2ccccc2)c1,.,.,.,.,.,/
CCN1CCCCC(NC(C)=O)C1=O (stereo unspecified),/,.,.,/,/,/
CCn1nnnc1SCC(=O)N(C)C1CCS(=O)(=O)C1 (stereo unspecified),.,.,.,/,16,.
O=[N+]([O-])c1ccc2nc(-c3ccccc3)n(OCc3ccc(Cl)cc3)c2c1,.,.,.,.,84,.
O=C(O)c1cccc2c1C(=O)c1ccccc1C2=O,.,.,.,.,.,/
CC(C)[C@H](NC(=O)[C@H](C)NC(=O)OC(C)(C)C)C(=O)N1CCC2CCN(Cc3ccccc3)CC21 (stereo partly specified),/,.,.,/,/,/
CCOC(=O)c1c(C)[nH]c(C2=NNC(=NC3CC3)SC2)c1C,.,/,/,.,17,.
CS(=O)(=O)N1N=C(c2cccs2)CC1c1ccccc1 (stereo unspecified),.,.,.,.,30,.
CC(C)C(C(=O)NC1CCCC1)N(CC1CCCO1)C(=O)CNS(=O)(=O)c1ccccc1 (stereo unspecified),.,.,.,.,26,.
CC(C)C(C#CC1CC1)NCc1ccc2c(c1)OCO2 (stereo unspecified),/,.,.,/,/,/
CCOC(=O)c1cccc(NC(=O)CN(C)S(=O)(=O)c2ccco2)c1,/,.,.,/,/,/
CC(C)(C)c1ccc(C(=O)NCCOc2ccccc2)cc1,.,.,.,.,18,.
COCCn1cnc2c1c(=O)n(Cc1ccc(C#N)cc1)c(=O)n2Cc1ccccc1,.,.,.,.,20,.
Nc1ccccc1C(=O)NC1CCCNC1=O (stereo unspecified),.,.,.,.,29,.
CCOC(=O)c1ccc(N2C(=O)C3CCCN3C2=S)cc1 (stereo unspecified),.,.,.,/,.,/
CC(C)Cn1c(N)c(C(=O)NCC2CCCO2)c2nc3ccccc3nc21 (stereo unspecified),.,.,.,.,.,/
O=C(CN1N=C(c2ccc(Cl)cc2)CCC1=O)NCc1cccs1,/,/,/,.,.,/
COc1cc(/C=C2\SC(=O)N(c3ccc(Cl)cc3)C2=O)cc([N+](=O)[O-])c1O,.,.,.,/,/,/
Cc1c(NC(=O)CSc2nccn2C)c(=O)n(-c2ccccc2)n1C,.,.,.,.,+,.
O=C(NCc1ccc(F)cc1)C(=O)NCC1OCCCN1S(=O)(=O)c1cccs1 (stereo unspecified),.,.,.,.,.,/
